The nature of data set [1]: Half-life time was determined. The class given is ADME.
Data set [2] concerns the target T1, Adenosine deaminase (Bos taurus) (UniProt P56658).
T1 sequence (whole entry): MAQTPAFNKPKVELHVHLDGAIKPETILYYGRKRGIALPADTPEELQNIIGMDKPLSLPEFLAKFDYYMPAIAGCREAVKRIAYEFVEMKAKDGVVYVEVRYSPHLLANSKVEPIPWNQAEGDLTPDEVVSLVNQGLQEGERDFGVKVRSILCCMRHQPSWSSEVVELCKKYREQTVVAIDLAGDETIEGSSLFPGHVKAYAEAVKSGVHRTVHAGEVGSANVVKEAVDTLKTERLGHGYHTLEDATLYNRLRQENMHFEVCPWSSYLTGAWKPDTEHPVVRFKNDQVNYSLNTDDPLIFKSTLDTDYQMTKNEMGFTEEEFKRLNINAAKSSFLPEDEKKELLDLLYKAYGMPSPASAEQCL
The experiment in a line: Relative Adenosine deaminase hydrolysis rate was determined in vitro by appearance of the F-ddI […] on isolated enzyme. The gist of the method: (§1)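 Calf intestinal mucosa ADA, 0.05–1.0 unit, incubated with 50 µM substrate in pH 7.4, 0.01 M phosphate buffer at 37 °C. Timed aliquots quenched with water plus dCF and heated 1 min at 95 °C. Substrate loss and F-ddI formation followed by HPLC and fitted as exponential decay or association. Rate per unit ADA normalized to F-ddA.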

The target in data set [3] is T1, Adenosine deaminase (Bos taurus). The experiment in a line: Relative Adenosine deaminase hydrolysis rate was determined in vitro by disappearance of the substrate […] on isolated enzyme. In short, it runs like this: as §1
Data set [4] concerns PBMC. The experiment in a line: % protection was determined as the percent reduction in HIV p24 Gag protein production sing PHA/PBM system at 80 uM concentration. The class given is functional, Homo sapiens. The gist of the method:
(§2)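 PBMs from an HIV-seronegative donor, PHA-stimulated 3 days before drug addition, preincubated 2 h with compound, then infected with 250 TCID50 HIV-1 ERS104pre. Cultured at 37 °C in complete medium (15% FCS) with rIL-2. Day-8 supernatant p24 Gag measured by RIA; % protection is the reduction versus infected untreated controls. Quadruplicate.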

Data set [5] concerns PBMC. The experiment in a line: % protection was determined as the percent reduction in HIV p24 Gag protein production using PHA/PBM system at 10 uM concentration. The class given is functional, Homo sapiens. In short, it runs like this: as §2
Data set [6] relates to PBMC. Briefly: % protection was determined as the percent reduction in HIV p24 Gag protein production using PHA/PBM system at 20 uM concentration. The class given is functional, Homo sapiens. The gist of the method: as §2
In data set [7] the test system is PBMC. Briefly: % protection was determined as the percent reduction in HIV p24 Gag protein production using PHA/PBM system at 40 uM concentration. The class given is functional, Homo sapiens. The gist of the method: as §2
Data set [8] relates to PBMC. Briefly: % protection was determined as the percent reduction in HIV p24 Gag protein production using PHA/PBM system at 5 uM concentration. The format is functional, Homo sapiens. The gist of the method:
as §2

In data set [9] the test system is PBMC. Briefly: Anti-HIV activity measured as the ability to inhibit HIV -1 p24 Gag protein production, using PHA/PBM system. The class given is functional, cell-based. The following applies: Homo sapiens. The gist of the method: as §2
Data set [10] deals with PBMC. The experiment in a line: % protection was determined as the percent reduction in HIV p24 Gag protein production using PHA/PBM system at 80 uM concentration. The format is functional, Homo sapiens. The gist of the method: as §2
The nature of data set [11]: Partition coefficient (logP). The class given is physicochemical. The following applies: octanol/water. In short, it runs like this:
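Octanol/pH 7.0 buffer partition coefficient measured by microscale shake-flask, with HPLC quantification of both phases. Run in triplicate; mean ± SD of three determinations.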

Data set [12] in a line: Half life period was determined, at pH 1.0. The format is ADME. In short, it runs like this:
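Nucleoside (1.0 mM aqueous stock, diluted 1:20) incubated in pH 1.0 HCl/KCl buffer at 37 °C. Timed aliquots diluted into pH 7.4 phosphate buffer and quantified by isocratic C18 HPLC (15% CH3CN in pH 7.0, 0.01 M phosphate). Data fitted to first-order exponential decay or association.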

This is an account of results in ChEMBL document CHEMBL1128286, “Lipophilic, acid-stable, adenosine deaminase-activated anti-HIV prodrugs for central nervous system delivery. 2. 6-Halo and 6-alkoxy prodrugs of 2'-beta-fluoro-2',3'-dideoxyinosine” (J Med Chem, 1995).

The structures appear in SMILES notation.

Usually half-life stands for the time in which the quantity being followed falls by half. Higher therefore signals slow loss. As usually defined, the IC50 is the concentration that gives 50% inhibition. Read a low IC50 as inhibition by little substance. For `OCC1CC(F)C(n2cnc3c(Cl)ncnc32)O1` (stereo unspecified), in [1], the half-life is 91.7 h. Further, the figures for the Activity in [2] and in data set [3] were 1.6 and 2, respectively. Besides, the Protection in data set [4] came out at 98%; in [5], 70%; in data set [6], 92%; in data set [7], 97%; in data set [8], 40%. In [9], this molecule displayed an IC50 of 5.9 µM.

With `O=c1[nH]cnc2c1ncn2[C@H]1CC[C@@H](CO)O1` [DIDANOSINE], the Protection in [5] worked out at 96%; in data set [6], 98%; in data set [7], 98%; in data set [8], 97%; in data set [10], 98%. This molecule returned an IC50 in data set [9] of less than 5 µM.

The term logP denotes a log measure of how a compound divides between an organic and an aqueous phase. Read a low logP as a more hydrophilic compound. As for `OCC1CC(F)C(n2cnc3c(F)ncnc32)O1` (stereo unspecified), in data set [11], the logP was 0.056. The molecule further showed a half-life in [12] of 0.54 h. Also, the results for the Activity in data set [2] and in data set [3] were 233 and 202, respectively. For the same molecule, the Protection was determined as 83% in data set [5]; 97% in data set [6]; 99% in [7]; 58% in data set [8]; 99% in [10]. This molecule displayed a half-maximal inhibitory concentration (IC50) in data set [9] of less than 5 µM.

With `OCC1CC(F)C(n2cnc3c(I)ncnc32)O1` (stereo unspecified), in data set [11], the logP amounted to 0.627. Besides, the half-life in [1] is 20.9 h. In addition, the Activity in data set [2] came to 0.21; in [3], 0.28. In addition, the Protection worked out at 45% in data set [5]; 81% in data set [6]; 96% in data set [7]; 27% in [8]; 96% in data set [10]. For the same molecule, the IC50 in [9] is 10.4 µM.

For `COc1ncnc2c1ncn2C1OC(CO)CC1F` (stereo unspecified), the logP in data set [11] is 0.245. For the same molecule, the half-life in [1] was 29.6 h. The Activity in data set [2] was found to be 0.64; in data set [3], 0.63. Also, the Protection in data set [5] was found to be 35%; in data set [6], 49%; in data set [7], 75%; in [8], 18%; in data set [10] it was 92%. This molecule displayed an IC50 in data set [9] of 20 µM.

With `OCC1CC(F)C(n2cnc3c(O)ncnc32)O1` (stereo unspecified), the Protection was 61% in data set [5]; 89% in data set [6]; 97% in data set [7]; 54% in data set [8]; 98% in [10]. In data set [9], this molecule had an IC50 of less than 5 µM.

With `OCC1CC(F)C(n2cnc3c(Br)ncnc32)O1` (stereo unspecified), in [11], the logP worked out at 0.443. The same molecule gave a half-life in data set [1] of 48.5 h. For the same molecule, the Activity turned out to be 1.5 in data set [2] and 1.7 in data set [3]. Moreover, the Protection is recorded as 71% in [5]; 90% in data set [6]; 97% in data set [7]; 31% in data set [8]; 99% in data set [10]. For the same molecule, the IC50 in data set [9] was determined as 6.5 µM.

`Cc1cn([C@H]2C[C@H](N=[N+]=[N-])[C@@H](CO)O2)c(=O)[nH]c1=O` [ZIDOVUDINE] had a logP in data set [11] of 0.052.

As to `CCOc1ncnc2c1ncn2C1OC(CO)CC1F` (stereo unspecified), the logP in data set [11] is 0.803. Also, the half-life in data set [1] was 29.2 h. This molecule also gave an Activity in data set [3] of 0.008. For the same molecule, the Protection in [5] was determined as 39%; in data set [6], 58%; in data set [7] it was 79%; in data set [8], 32%; in data set [10], 93%. Moreover, in data set [9], half-maximal inhibition (IC50) was put at 14.1 µM.
